As usually defined, the inhibition is the relative decrease from the control value, in per cent.

Screen size: about 340,000 compounds; about 3,000 (0.88%) were called active. Shown is part of a subset that was picked to be rich in actives. Values without a mark were called inactive.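 How the source made its calls: active means inhibition above about 50% at 20 µM (limit read from the data); inactive means the rest.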

In this test the target is Carboxy-terminal domain RNA polymerase II polypeptide A small phosphatase 1 (Homo sapiens) (UniProt Q9GZU7). The test can be described thus: Scp-1 phosphatase inhibitors, primary screen, biochemical, colorimetric, uHTS (AID 493091).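 Further: plate controls were DMSO wells with enzyme for no effect and wells lacking enzyme for full effect.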 As to conditions: Recombinant Scp1, phosphopeptide, malachite green phosphate absorbance; at 20 µM; stronger effect = higher value. An outline of the steps: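 Test system: SCP-1 phosphatase catalytic domain, residues 76-261; measured by: colorimetric phosphate reagent with accelerator and stabiliser, absorbance at 630 nm; timing: enzyme reaction 45 min at room temperature, colour 5 min, stabilisation 30 min; also added: Phosphorylated 17-residue peptide substrate; compound dosing: one concentration, 20 µM, with 1.0% DMSO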
Carboxy-terminal domain RNA polymerase II polypeptide A small phosphatase 1 (Homo sapiens), sequence (Q9GZU7 76-261 limits assumed): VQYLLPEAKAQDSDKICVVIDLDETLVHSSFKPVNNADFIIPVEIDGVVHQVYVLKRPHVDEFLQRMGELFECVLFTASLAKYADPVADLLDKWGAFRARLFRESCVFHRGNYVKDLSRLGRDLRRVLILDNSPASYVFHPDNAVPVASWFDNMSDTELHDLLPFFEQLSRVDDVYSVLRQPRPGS
Take `C=CCOc1ccc(/C=C/C(=O)OCC(=O)NC2CCCCCC2)cc1`: the inhibition is 22%.
Take `CC(C)c1cc(NCc2ccccn2)n2c(nc3ccccc32)c1C#N`: the inhibition is -0.31%.
As for `Cc1ccc(C(=O)O)cc1-c1ccc(/C=C2\SC(=O)N(CC(=O)Nc3ccc4c(c3)OCO4)C2=O)o1`, the figure is 94.1% (active).
As for `Cc1ccc(N=Cc2c(O)cc(C)oc2=O)c(C)c1`, the figure is -1.31%; as for `C=C1CCN([C@H](C(=O)NCc2cc(OC)c(OC)c(OC)c2)C(C)C)S(=O)(=O)c2ccccc21`, -5.59%; as for `O=C(CSc1nnc(N2CCOCC2)n1-c1cccc(F)c1)N1CCN(c2ccccn2)CC1`, -3.89%.
In the case of `CCC(=O)Nc1ccccc1N1CCN(S(C)(=O)=O)CC1` it was 53.6% (active).
Take `CCOC(=O)N1CCN(C(=O)C2CC(c3ccc(F)cc3)=NO2)CC1` (configuration not stated): the inhibition is -0.41%.
As for `CC(=O)c1ccc(N2CCN(C(=O)c3ccc(Cl)c(S(=O)(=O)NC4CC4)c3)CC2)c(F)c1`, the figure is -5.7%; as for `O=C(Cn1cnc([N+](=O)[O-])n1)NCCc1ccccc1`, -2.5%.
As for `CC(C)CCN1CCC(C)(NC(=O)c2ccccc2)C1=O` (configuration not stated), the figure is 5.05%; as for `Cc1sc2nc(CSCC(=O)NC3CCCCC3)[nH]c(=O)c2c1C`, 1.62%.
For the compound `O=c1c2cc(-c3ccccc3)sc2nc2n1N=C(c1cccs1)CS2`, the inhibition was 79.1% (active).
As for `COc1cccc(/C=N/NC(=O)c2[nH]nc3c2CCc2ccccc2-3)c1O`, the inhibition was 89% (active).
As for `COc1cccc(CC(=O)OCC(=O)NCc2ccc3c(c2)OCO3)c1`, the figure is 64.5% (active); as for `O=C(COC(=O)c1cnccn1)Nc1cccc2ccccc12`, -9.56%.
As for `O/N=C1\CC2(Cc3nonc31)OCCO2`, the figure is -5.88%; as for `Clc1ccccc1CSc1nnc(-c2ccco2)c(-c2ccco2)n1`, 76.5% (active); as for `CCN(CC)c1ccc(C(=O)NNC(=O)CCc2nc3ccccc3c(=O)[nH]2)cc1`, -4.7%.
As for `O=C(Nc1cccnc1)c1cc2cc(Br)ccc2oc1=O`, the figure is 101% (active); as for `COc1ccccc1OCCCCCCN1CCN(C)CC1`, -4.32%.
As to `CCOc1cc2[nH]c(=S)n(CCCN3CCCC3=O)c(=O)c2cc1OCC`, the inhibition is -8.04%.
With `COc1ccc(OC)c(NC(=O)Cc2cccs2)c1`, the inhibition is 14.5%.
As for `COC(=O)c1sccc1NC(=O)CSc1ccccc1NS(=O)(=O)c1cc(Cl)ccc1Cl`, the figure is -13.4%; as for `C#CCOCCOCCOCCNc1nc(N2CCN(C(=O)Cn3cc(CCO)nn3)CC2)nc(N2CCN(C(=O)Cn3cc(CCCN=C(N)N)nn3)CC2)n1`, 4.14%.
In the case of `COc1ccccc1CN1CCNC(=O)C1CC(=O)N(C)CC1CCOCC1` (configuration not stated) it was -2.19%.
As for `C[C@@H]1CN([C@H](C)CO)C(=O)c2cc(NC(=O)NC3CCCCC3)ccc2O[C@H]1CN(C)S(C)(=O)=O`, the figure is -8.19%; as for `Cc1ccc(S(=O)(=O)NCCC(=O)NNC(=O)C2COc3ccccc3O2)cc1` (configuration not stated), -1.94%.
`O=C(O)c1ccc(N/N=C/c2ccc3ncccc3c2)cc1`: the inhibition is 50.4% (active).
As for `COc1ccc(C(=O)NC(=S)Nc2ccccc2N2CCN(S(C)(=O)=O)CC2)cc1OC`, the figure is -10.7%.
As for `COc1ccc(NC(=O)Nc2ccc3c(c2)C(=O)N([C@H](C)CO)C[C@H](C)[C@@H](CN(C)C(=O)Nc2ccc4c(c2)OCO4)O3)cc1`, the figure is 48.8%; as for `Cc1c(CCC(=O)O)c(=O)oc2cc(OCc3ccc(Br)cc3)ccc12`, 53.3% (active); as for `CC(C)CNC(=O)COC(=O)/C=C/c1ccco1`, 22.6%.
In the case of `O=C(CSc1ccc(/C=N/NC(=O)c2cccc(F)c2)o1)Nc1ccccc1` it was -3.74%; in that of `COC(=O)c1ccccc1NC(=O)C1(S(=O)(=O)c2ccc(Cl)cc2)CC1`, 82.2% (active).
As to `COC(=O)/C=C\C(=O)Nc1cccc([N+](=O)[O-])c1`, the inhibition is -2.7%.
As for `O=C(Cn1cc(/C=N/NC(=O)c2cccc(C(F)(F)F)c2)c2ccccc21)Nc1ccc(F)cc1`, the figure is 90.8% (active); as for `CC(=O)NNC(=O)c1csc(Cc2c(Cl)sc3ccc(Cl)cc23)n1`, -4.25%; as for `COc1ccc(S(=O)(=O)NCCCCOc2ccc(Cl)cc2)cc1`, -3.96%.
As for `COC(=O)c1ccc(S(=O)(=O)c2ccc(C(=O)OC)s2)s1`, the figure is -2.05%; as for `CCOc1cc(/C=C2\C(=N)N3N=C(C)SC3=NC2=O)ccc1OCCOc1ccccc1`, -5.68%; as for `O=C(c1ccc(CS(=O)(=O)c2ccccc2)o1)N1CCN(c2ccccc2)CC1`, 62.1% (active).
As for `COc1ccc(NS(=O)(=O)c2cccc3nsnc23)cc1Cl`, the inhibition is -12.1%.
In the case of `CC(=O)Nc1ccc(NC(=O)CSc2nnc(C3CC3)n2-c2ccccc2)cc1` it was 3.64%; in that of `O=C(COC(=O)C12CC3CC(CC(C3)C1)C2)NCc1ccco1`, 11.5%.
As for `Cc1cccc(N=Nc2c(O)[nH]c3ccc(F)cc23)c1`, the figure is -10.6%; as for `COc1cccc2cc(C(=O)N(C)C)c(=O)oc12`, -2.27%; as for `Cc1cc(NC(=O)[C@H](C)NC(=O)c2ccco2)ccc1Br`, -11%.
With `Cc1ccc(OCCC(=O)OCC(=O)N2c3ccccc3NC(=O)C2(C)C)cc1`, the inhibition is 3.3%.
Turning to `Cc1nnc(SCc2cccc(Cl)c2)n(N)c1=O`, the inhibition is -7.11%.
As for `Cc1ccc(CNC(=O)C2CCCN2C(=O)NCc2ccccc2)cc1` (configuration not stated), the figure is -7.83%; as for `CCOc1cc(NC(=O)CCl)c(OCC)cc1NC(C)=O`, -1.31%.

Values taken from PubChem BioAssay AID493091 (Sanford-Burnham Center for Chemical Genomics, 2011).
